Published values gathered from unrelated publications.
Each line is one published result; the experiments were not run side by side.
JAK1 JH1: Tyrosine-protein kinase JAK1, JH1 (JAK1, Homo sapiens, UniProt P23458)
JAK1: Tyrosine-protein kinase JAK1 (JAK1, Homo sapiens, UniProt P23458)
JAK1 JH2: Tyrosine-protein kinase JAK1, JH2 (JAK1, Homo sapiens, UniProt P23458)

O=C(Nc1c[nH]nc1C(=O)NC1CCNCC1)c1cc(F)cc(F)c1
remaining binding (JAK1 JH1; binding; competition with immobilised ligand; 1 µM): 88%

CN1CCN(c2ccc(Nc3nccc(-c4cccc([N+](=O)[O-])c4)n3)cc2C(F)(F)F)CC1
remaining binding (JAK1; binding; 10 µM): 0.25%

O=C(NCCCN1CCOCC1)c1ccc(Nc2ncc(Cl)c(-c3ccc(Cl)s3)n2)cc1
remaining binding (JAK1 JH2; binding; competition with immobilised ligand; 1 µM): 46%

c1cnn2ncc(-c3ccnc(N4CCC45COC5)n3)c2c1
remaining binding (JAK1; binding; 1 µM): 67%

CCN1CCN(Cc2ccc(C(=O)Nc3ccc(C)c(Oc4ccc5c(c4)CC(=O)N5)c3)cc2C(F)(F)F)CC1
remaining binding (JAK1 JH1; binding; competition with immobilised ligand; 1 µM): 76%

NS(=O)(=O)c1cc(NC(=O)C2(c3ccccc3Cl)CC2)ccc1Oc1cccc(Cl)c1
remaining binding (JAK1 JH2; cell-free assay; competition with immobilised ligand; 1 µM): 76%

CN(C)c1nccc(-c2cnc3ncccn23)n1
remaining binding (JAK1 JH1; cell-free assay; competition with immobilised ligand; 1 µM): 94%

CCC(=O)N[C@H]1CC[C@@H](C(=O)N(C)c2ccc(-c3nc4ccccc4o3)cc2)C1
remaining binding (JAK1 JH2; cell-free assay; competition with immobilised ligand; 1 µM): 77%

F[C@@H]1CCN(c2nccc(-c3cnn4ncccc34)n2)C1
remaining binding (JAK1; binding; 1 µM): 100%

O=C(c1ccc(Nc2nccc(-c3cc4ccccc4s3)n2)cc1)N1CCC(N2CCCC2)CC1
remaining binding (JAK1 JH2; binding; competition with immobilised ligand; 1 µM): 3.6%

CCS(=O)(=O)c1cc2cc(C[C@](O)(CC(C)(C)c3ccc(F)cc3C(N)=O)C(F)(F)F)[nH]c2cn1
remaining binding (JAK1 JH2; cell-free assay; competition with immobilised ligand; 1 µM): 95%

COc1cnc(Nc2cccc(S(N)(=O)=O)c2)nc1N1CCN(c2ccccc2)C(=O)C1
remaining binding (JAK1 JH1; binding; competition with immobilised ligand; 1 µM): 85%

C[C@@H]1CCN(c2nccc(-c3cnn4ncccc34)n2)C1
remaining binding (JAK1; binding; 1 µM): 62%

CNC(=O)[C@@H]1CC[C@@H](n2c(-c3ccc4cnccc4c3)nc3ccc(C(=O)NCc4cccc(C(N)=O)c4)cc32)C1
remaining binding (JAK1 JH1; binding; competition with immobilised ligand; 1 µM): 88%

O=C(NCC1CCOCC1)c1n[nH]cc1NC(=O)c1c(F)cccc1F
remaining binding (JAK1 JH1; binding; competition with immobilised ligand; 1 µM): 100%

O=C(NCCCN1CCOCC1)c1ccc(Nc2nccc(-c3cc4ccccc4s3)n2)cc1
remaining binding (JAK1 JH1; binding; competition with immobilised ligand; 1 µM): 39%

CN(C)c1ncc(F)c(-c2cnn3ncccc23)n1
remaining binding (JAK1; binding; 1 µM): 89%

Nc1cnc(N2CCc3cc(S(=O)(=O)Nc4c(F)cc(Cl)cc4F)cc(N4CCCC4=O)c32)nc1
remaining binding (JAK1 JH1; cell-free assay; competition with immobilised ligand; 1 µM): 100%

Nc1ncc2c(n1)-c1c([nH]c3ccc(C#CC4CC4)cc13)CCCC2
remaining binding (JAK1 JH2; binding; competition with immobilised ligand; 1 µM): 97%

Cc1nc(C2CCN(C(=O)c3ccc(OC(F)(F)F)cc3N)CC2)c2ncc(N3CCN(C)CC3)cc2n1
remaining binding (JAK1 JH1; cell-free assay; competition with immobilised ligand; 1 µM): 95%

Cc1cnc(Nc2ccc(C(=O)N3CCC(N4CCCC4)CC3)cc2)nc1-c1cc2ccccc2s1
remaining binding (JAK1 JH1; binding; competition with immobilised ligand; 1 µM): 0%

CC1=C(C#N)[C@@H](c2ccc3[nH]nc(C)c3c2)C(C#N)=C(c2ccc(Cl)cc2)N1
remaining binding (JAK1 JH1; cell-free assay; competition with immobilised ligand; 1 µM): 100%

CC1CCCN1c1nccc(-c2cnn3ncccc23)n1 (stereo not drawn)
remaining binding (JAK1 JH1; cell-free assay; competition with immobilised ligand; 1 µM): 100%

C[C@@H]1CN(c2cc(-c3n[nH]c4ccc(OC5(C)CC5)cc34)ncn2)C[C@H](C)O1
remaining binding (JAK1 JH2; cell-free assay; competition with immobilised ligand; 0.1 µM): 79%

c1cncc(-c2cccc(Nc3nccc(NC4CCCCC4)n3)c2)c1
remaining binding (JAK1 JH1; binding; competition with immobilised ligand; 10 µM): 14%

FC(F)(F)Oc1cccc(-c2cnc3ccc(-c4ccncc4)nn23)c1
remaining binding (JAK1 JH1; cell-free assay; competition with immobilised ligand; 5 µM): 100%

CN(C)CC#Cc1ccc(OCCCc2sc(N3CCc4cccc(C(=O)Nc5nc6ccccc6s5)c4C3)nc2C(=O)O)c(F)c1
remaining binding (JAK1 JH2; cell-free assay; competition with immobilised ligand; 1 µM): 100%

O=C(c1ccc(Nc2ncc(Cl)c(-c3ccc(Cl)s3)n2)cc1)N1CCC(N2CCCC2)CC1
remaining binding (JAK1 JH1; binding; competition with immobilised ligand; 1 µM): 8.6%

CN(C)c1nccc(-c2cnn3ncccc23)n1
remaining binding (JAK1; binding; 1 µM): 53%

COc1cnc(Nc2cccc(S(N)(=O)=O)c2)nc1N1CCN(c2ccccc2)CC1
remaining binding (JAK1 JH2; binding; competition with immobilised ligand; 1 µM): 28%

N[C@@H]1CCN(c2nccc(-c3cnn4ncccc34)n2)C1
remaining binding (JAK1; binding; 1 µM): 100%

O=C(c1ccc(Nc2ncc(Cl)c(-c3cc4ccccc4s3)n2)cc1)N1CCC(N2CCCC2)CC1
remaining binding (JAK1 JH1; binding; competition with immobilised ligand; 1 µM): 9.3%

COc1ncc2cc3ccccc3nc2c1C#N
remaining binding (JAK1 JH1; cell-free assay; competition with immobilised ligand; 5 µM): 93%
